Measured values as given in ChEMBL document CHEMBL1134553 (J Med Chem, 2001).

These compounds were tested against T1, Sodium-dependent serotonin transporter (Homo sapiens, UniProt P31645) (assay: Inhibition of [3H]citalopram binding to the serotonin transporter in rhesus (Macaca mulatta) or cynomolgus monkey (Macaca fascicularis) caudate-putamen.). Details: target entry is the homologue from another species; call rule not given here.
Assay type: tissue-based, Cercopithecidae
Outline: (§1)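 Caudate-putamen membranes homogenised in ice-cold 50 mM Tris·HCl (pH 7.4), spun at 38000g for 20 min, washed twice. Assay at 4 mg original wet tissue/mL with 1 nM [3H]citalopram in 50 mM Tris·HCl pH 7.4 plus 100 mM NaCl. Incubated 2 h at 0-4 °C, then filtered on polyethyleneimine-soaked GF/B and counted by scintillation. Nonspecific binding defined with 10 µM fluoxetine. IC50 by EBDA; triplicates, 2-3 brains.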

T1 sequence (P31645 whole entry): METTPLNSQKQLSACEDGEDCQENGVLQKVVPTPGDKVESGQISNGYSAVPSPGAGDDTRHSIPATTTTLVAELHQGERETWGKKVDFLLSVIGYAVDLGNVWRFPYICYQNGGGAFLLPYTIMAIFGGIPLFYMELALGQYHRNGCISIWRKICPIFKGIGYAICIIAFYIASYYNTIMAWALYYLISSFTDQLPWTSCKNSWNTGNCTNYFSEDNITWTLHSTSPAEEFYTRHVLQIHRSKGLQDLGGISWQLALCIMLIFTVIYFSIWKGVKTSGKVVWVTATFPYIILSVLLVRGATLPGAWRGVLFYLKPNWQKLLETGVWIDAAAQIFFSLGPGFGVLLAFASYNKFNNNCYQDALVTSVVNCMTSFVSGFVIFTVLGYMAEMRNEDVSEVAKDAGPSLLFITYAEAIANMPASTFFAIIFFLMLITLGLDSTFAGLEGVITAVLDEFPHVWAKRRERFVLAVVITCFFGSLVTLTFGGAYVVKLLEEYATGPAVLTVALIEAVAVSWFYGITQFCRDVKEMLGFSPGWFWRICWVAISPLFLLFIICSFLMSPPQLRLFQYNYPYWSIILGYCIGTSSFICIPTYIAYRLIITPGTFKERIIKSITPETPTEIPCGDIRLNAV

Row | SMILES | IC50 [nM]
1 | COC(=O)[C@H]1C2C(=O)CC(C[C@H]1c1ccc(Cl)c(Cl)c1)N2C (some centres not stated) | 7040
2 | COC(=O)C1=C(c2ccc(F)cc2)CC2C[C@@H](O)C1N2C (some centres not stated) | > 10000
3 | COC(=O)C1C(OC(c2ccc(F)cc2)c2ccc(F)cc2)CC2C[C@@H](O)C1N2C (some centres not stated) | 9560
4 | COC(=O)C1=C(c2ccc3ccccc3c2)CC2[C@@H](O)CC1N2C (some centres not stated) | 260
5 | COC(=O)C1=C(c2ccc(F)cc2)CC2[C@@H](O)CC1N2C (some centres not stated) | > 20000
6 | COC(=O)C1=C(c2ccc3ccccc3c2)CC2C[C@@H](O)C1N2C (some centres not stated) | 677
7 | COC(=O)C1=C(c2ccc(Cl)c(Cl)c2)CC2[C@@H](O)CC1N2C (some centres not stated) | 3320
8 | COC(=O)C1=C(c2ccc(Cl)c(Cl)c2)CC2C[C@H](O)[C@H]1N2C | 1590
9 | COC(=O)[C@@H]1C(c2ccc(Cl)c(Cl)c2)C[C@H]2C[C@@H](O)C1N2C (some centres not stated) | 1220
10 | COC(=O)C1=C(c2ccc(Cl)c(Cl)c2)C[C@H]2C[C@@H](O)C1N2C | 5370
11 | COC(=O)C1=C(c2ccc(Cl)c(Cl)c2)CC2C[C@@H](O)C1N2C (some centres not stated) | > 6000
12 | COC(=O)C1C(c2ccc(Cl)c(Cl)c2)CC2[C@H](O)CC1N2C (some centres not stated) | 10700
13 | COC(=O)C1C(c2ccc(Cl)c(Cl)c2)CC2C[C@H](O)C1N2C (some centres not stated) | 991
14 | COC(=O)C1=C(c2ccccc2)CC2CCC1N2C (configuration not stated) | 28600
15 | COC(=O)C1=C(c2ccccc2)CC2C[C@@H](O)C1N2C (some centres not stated) | > 10000
16 | COC(=O)C1=C(c2ccccc2)CC2[C@@H](O)CC1N2C (some centres not stated) | > 100000
17 | COC(=O)C1C(OC(c2ccc(F)cc2)c2ccc(F)cc2)CC2[C@@H](O)CC1N2C (some centres not stated) | 4850
18 | COC(=O)C1C(c2ccc(Cl)c(Cl)c2)C[C@H]2C[C@@H](O)C1N2C (some centres not stated) | 15
19 | COC(=O)C1C(c2ccc(Cl)c(Cl)c2)CC2[C@@H](O)CC1N2C (stereo in doubt; 14a) [listing 1 of 2 here] | 166
20 | COC(=O)C1C(c2ccc3ccccc3c2)CC2[C@@H](O)CC1N2C (stereo in doubt; 14b) [listing 1 of 2 here] | 34.2

Row | SMILES | IC50 [nM]
21 | COC(=O)C1C(c2ccc(F)cc2)CC2[C@@H](O)CC1N2C (stereo in doubt; 14c) [listing 1 of 2 here] | > 20000
22 | COC(=O)C1C(c2ccccc2)CC2[C@@H](O)CC1N2C (stereo in doubt; 14d) [listing 1 of 2 here] | 88000
23 | COC(=O)C1C(c2ccc(Cl)c(Cl)c2)CC2C[C@@H](O)C1N2C (stereo in doubt; 15a) [listing 1 of 2 here] | 27.7
24 | COC(=O)C1C(c2ccc3ccccc3c2)CC2C[C@@H](O)C1N2C (stereo in doubt; 15b) [listing 1 of 2 here] | 5.57
25 | COC(=O)C1C(c2ccc(F)cc2)CC2C[C@@H](O)C1N2C (stereo in doubt; 15c) [listing 1 of 2 here] | > 10000
26 | COC(=O)C1C(c2ccccc2)CC2C[C@@H](O)C1N2C (stereo in doubt; 15d) [listing 1 of 2 here] | > 10000
27 | COC(=O)[C@H]1[C@@H](c2ccc(F)cc2)C[C@H]2CC[C@H]1N2C (stereo in doubt; 16c) | 1130
28 | COC(=O)C1C(c2ccc(Cl)c(Cl)c2)CC2[C@@H](O)CC1N2C (stereo in doubt; 17a) [listing 1 of 2 here] | 1450
29 | COC(=O)C1C(c2ccc3ccccc3c2)CC2[C@@H](O)CC1N2C (stereo in doubt; 17b) [listing 1 of 2 here] | 180
30 | COC(=O)C1C(c2ccc(F)cc2)CC2[C@@H](O)CC1N2C (stereo in doubt; 17c) [listing 1 of 2 here] | 5820
31 | COC(=O)C1C(c2ccccc2)CC2[C@@H](O)CC1N2C (stereo in doubt; 17d) [listing 1 of 2 here] | > 10000
32 | COC(=O)C1C(c2ccc(Cl)c(Cl)c2)CC2C[C@@H](O)C1N2C (stereo in doubt; 18a) [listing 1 of 2 here] | 1390
33 | COC(=O)C1C(c2ccc3ccccc3c2)CC2C[C@@H](O)C1N2C (stereo in doubt; 18b) [listing 1 of 2 here] | 94
34 | COC(=O)C1C(c2ccc(F)cc2)CC2C[C@@H](O)C1N2C (stereo in doubt; 18c) [listing 1 of 2 here] | > 20000
35 | COC(=O)C1C(c2ccccc2)CC2C[C@@H](O)C1N2C (stereo in doubt; 18d) [listing 1 of 2 here] | > 100000
36 | COC(=O)C1C(c2ccc(Cl)c(Cl)c2)CC2C[C@@H](O)C1N2C (stereo in doubt; 33) | 533
37 | COC(=O)C1C(c2ccccc2)CC2[C@@H](O)CC1N2C (stereo in doubt; 34) | > 20000
38 | COC(=O)[C@H]1C(c2ccc(Cl)c(Cl)c2)CC2C[C@@H](O)[C@H]1N2C (stereo in doubt; (1R)-15a) [listing 1 of 2 here] | 139
39 | COC(=O)[C@H]1C(c2ccc(Cl)c(Cl)c2)CC2C[C@@H](O)[C@H]1N2C (stereo in doubt; (1R)-18a) [listing 1 of 2 here] | 5300

The compounds below were run against T1, Sodium-dependent serotonin transporter (assay: Inhibition of [3H]-citalopram binding to the serotonin transporter in rhesus (Macaca mulatta) or cynomolgus monkey (Macaca fascicularis) caudate-putamen.). Details: not given.
Assay type: tissue-based, Cercopithecidae
Outline: as §1

Row | SMILES | IC50
40 | COC(=O)[C@@H]1C2CC[C@H](C[C@@H]1c1ccccc1)N2C.Cl | Not Active

These compounds were tested against Monoamine transporters; serotonin & dopamine (Homo sapiens) (UniProt P31645+Q01959) (assay: SERT/DAT ratio of the compound). Details: not given.
Monoamine transporters; serotonin & dopamine (Homo sapiens), sequence (P31645 whole entry, looked up): as the sequence (P31645 whole entry) above
Monoamine transporters; serotonin & dopamine (Homo sapiens), sequence (Q01959 whole entry, looked up): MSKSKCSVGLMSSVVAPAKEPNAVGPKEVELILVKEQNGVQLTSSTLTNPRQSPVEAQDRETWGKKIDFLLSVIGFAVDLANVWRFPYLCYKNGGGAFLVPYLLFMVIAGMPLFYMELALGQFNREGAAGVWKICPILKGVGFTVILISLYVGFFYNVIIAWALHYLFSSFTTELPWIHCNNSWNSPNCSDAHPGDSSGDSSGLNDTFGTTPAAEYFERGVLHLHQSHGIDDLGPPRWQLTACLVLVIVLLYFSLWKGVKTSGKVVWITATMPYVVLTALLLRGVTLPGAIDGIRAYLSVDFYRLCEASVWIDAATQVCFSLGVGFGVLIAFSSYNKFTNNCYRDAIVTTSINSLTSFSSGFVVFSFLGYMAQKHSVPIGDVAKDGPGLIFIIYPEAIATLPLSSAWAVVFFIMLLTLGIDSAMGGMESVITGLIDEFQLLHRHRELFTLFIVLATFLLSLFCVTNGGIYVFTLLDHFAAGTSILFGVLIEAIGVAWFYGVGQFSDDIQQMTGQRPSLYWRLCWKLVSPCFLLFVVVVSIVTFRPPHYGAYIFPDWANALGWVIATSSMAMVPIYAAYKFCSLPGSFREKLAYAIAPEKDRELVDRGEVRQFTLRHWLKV
Assay type: protein assay

Row | SMILES | Ratio
41 | COC(=O)C1=C(c2ccc(F)cc2)CC2C[C@@H](O)C1N2C (some centres not stated) | 1
42 | COC(=O)C1=C(c2ccc3ccccc3c2)CC2[C@@H](O)CC1N2C (some centres not stated) | 1
43 | COC(=O)C1=C(c2ccc(F)cc2)CC2[C@@H](O)CC1N2C (some centres not stated) | 1
44 | COC(=O)C1=C(c2ccc3ccccc3c2)CC2C[C@@H](O)C1N2C (some centres not stated) | 15
45 | COC(=O)C1=C(c2ccc(Cl)c(Cl)c2)CC2[C@@H](O)CC1N2C (some centres not stated) | 60
46 | COC(=O)C1=C(c2ccc(Cl)c(Cl)c2)CC2C[C@H](O)[C@H]1N2C | 6
47 | COC(=O)[C@@H]1C(c2ccc(Cl)c(Cl)c2)C[C@H]2C[C@@H](O)C1N2C (some centres not stated) | 1610
48 | COC(=O)C1=C(c2ccc(Cl)c(Cl)c2)CC2C[C@@H](O)C1N2C (some centres not stated) | > 300
49 | COC(=O)C1=C(c2ccccc2)CC2CCC1N2C (configuration not stated) | 11
50 | COC(=O)C1=C(c2ccccc2)CC2C[C@@H](O)C1N2C (some centres not stated) | 1
51 | COC(=O)C1=C(c2ccccc2)CC2[C@@H](O)CC1N2C (some centres not stated) | 1
52 | COC(=O)C1C(c2ccc(Cl)c(Cl)c2)C[C@H]2C[C@@H](O)C1N2C (some centres not stated) | 50
53 | COC(=O)C1=C(c2ccc(Cl)c(Cl)c2)CC2CCC1N2C (configuration not stated) | 747
54 | COC(=O)C1=C(c2ccc(F)cc2)CC2CCC1N2C (configuration not stated) | 20
55 | COC(=O)C1=C(c2ccc3ccccc3c2)CC2CCC1N2C (configuration not stated) | 37
56 | COC(=O)C1C(c2ccc(Cl)c(Cl)c2)CC2CCC1N2C (stereo in doubt; 13a) | 2
57 | COC(=O)C1C(c2ccc3ccccc3c2)CC2CCC1N2C (stereo in doubt; 13b) | 5
58 | COC(=O)C1C(c2ccc(Cl)c(Cl)c2)CC2[C@@H](O)CC1N2C (stereo in doubt; 14a) [listing 2 of 2 here] | 55
59 | COC(=O)C1C(c2ccc3ccccc3c2)CC2[C@@H](O)CC1N2C (stereo in doubt; 14b) [listing 2 of 2 here] | 4

Row | SMILES | Ratio
60 | COC(=O)C1C(c2ccc(F)cc2)CC2[C@@H](O)CC1N2C (stereo in doubt; 14c) [listing 2 of 2 here] | > 42
61 | COC(=O)C1C(c2ccccc2)CC2[C@@H](O)CC1N2C (stereo in doubt; 14d) [listing 2 of 2 here] | 14
62 | COC(=O)C1C(c2ccc(Cl)c(Cl)c2)CC2C[C@@H](O)C1N2C (stereo in doubt; 15a) [listing 2 of 2 here] | 20
63 | COC(=O)C1C(c2ccc3ccccc3c2)CC2C[C@@H](O)C1N2C (stereo in doubt; 15b) [listing 2 of 2 here] | 4
64 | COC(=O)C1C(c2ccc(F)cc2)CC2C[C@@H](O)C1N2C (stereo in doubt; 15c) [listing 2 of 2 here] | > 80
65 | COC(=O)C1C(c2ccccc2)CC2C[C@@H](O)C1N2C (stereo in doubt; 15d) [listing 2 of 2 here] | > 43
66 | COC(=O)C1C(c2ccc(Cl)c(Cl)c2)CC2CCC1N2C (stereo in doubt; 16a) | 73
67 | COC(=O)C1C(c2ccc3ccccc3c2)CC2CCC1N2C (stereo in doubt; 16b) | 10
68 | COC(=O)C1C(c2ccc(Cl)c(Cl)c2)CC2[C@@H](O)CC1N2C (stereo in doubt; 17a) [listing 2 of 2 here] | 238
69 | COC(=O)C1C(c2ccc3ccccc3c2)CC2[C@@H](O)CC1N2C (stereo in doubt; 17b) [listing 2 of 2 here] | 6
70 | COC(=O)C1C(c2ccc(F)cc2)CC2[C@@H](O)CC1N2C (stereo in doubt; 17c) [listing 2 of 2 here] | 8
71 | COC(=O)C1C(c2ccccc2)CC2[C@@H](O)CC1N2C (stereo in doubt; 17d) [listing 2 of 2 here] | > 3
72 | COC(=O)C1C(c2ccc(Cl)c(Cl)c2)CC2C[C@@H](O)C1N2C (stereo in doubt; 18a) [listing 2 of 2 here] | 1170
73 | COC(=O)C1C(c2ccc3ccccc3c2)CC2C[C@@H](O)C1N2C (stereo in doubt; 18b) [listing 2 of 2 here] | 34
74 | COC(=O)C1C(c2ccc(F)cc2)CC2C[C@@H](O)C1N2C (stereo in doubt; 18c) [listing 2 of 2 here] | > 120
75 | COC(=O)C1C(c2ccccc2)CC2C[C@@H](O)C1N2C (stereo in doubt; 18d) [listing 2 of 2 here] | > 190
76 | COC(=O)[C@H]1C(c2ccc(Cl)c(Cl)c2)CC2C[C@@H](O)[C@H]1N2C (stereo in doubt; (1R)-15a) [listing 2 of 2 here] | 0.05
77 | COC(=O)[C@H]1C(c2ccc(Cl)c(Cl)c2)CC2C[C@@H](O)[C@H]1N2C (stereo in doubt; (1R)-18a) [listing 2 of 2 here] | 11
